ChEMBL document CHEMBL4190254, “Synthesis of sulfamoylbenzamide derivatives as HBV capsid assembly effector” (Eur J Med Chem, 2017)
Activity calls are given as the source filed them. The calls are words filed in the database; no cut-off is given here.

Columns and labels:
[1] = tested on: PBMC; experiment: (§1) Cytotoxicity against human PBMC by CellTiter 96 non-radioactive cell proliferation colorimetric assay; type: cell-based
Outline: (§2)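 A CellTiter 96 colorimetric cell proliferation read-out was used in primary human PBM cells, CEM, Vero and HepG2 cells. CC50 is the concentration that inhibits cell growth by 50%.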

[2] = tested on: CCRF-CEM; experiment: (§3) Cytotoxicity against human CEM cells by CellTiter 96 non-radioactive cell proliferation colorimetric assay; type: cell-based; conditions: ccrf-cem; outline: as §2
[3] = tested on: Hepatitis B virus; experiment: Antiviral activity against HBV infected in human HepAD38 cells assessed as reduction in intracellular viral DNA level by RT-PCR method; type: functional, organism-based
Outline: (§4)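 HBV DNA replication in HepAD38 cells was quantified by RT-PCR following an earlier published method, with data relative to the untreated control. EC50 (50% inhibition of HBV DNA replication) was derived by linear regression. Values are the mean ± SD of two or three replicates from 2 independent experiments.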

[4] = tested on: Vero; experiment: (§5) Cytotoxicity against African green monkey Vero cells by CellTiter 96 non-radioactive cell proliferation colorimetric assay; type: cell-based; conditions: chlorocebus sabaeus, vero; outline: as §2
[5] = tested on: Hepatitis B virus; experiment: Antiviral activity against HBV infected in human HepAD38 cells assessed as reduction in extracellular viral DNA level by RT-PCR method; type: functional, organism-based; outline: as §4
[6] = tested on: Hepatitis B virus; experiment: Antiviral activity against HBV infected in human HepAD38 cells assessed as reduction in viral replication by RT-PCR method; type: functional, organism-based; outline: as §4
[7] = tested on: Hepatitis B virus; experiment: Antiviral activity against HBV infected in human HepDES19 cells assessed as reduction in viral replication; type: functional, organism-based
[8] = tested on: Hepatitis B virus; experiment: Inhibition of HBV capsid cp149 assembly expressed in Escherichia coli BL21 assessed as formation of disfigured circular assemblies at 20 uM preincubated for 1 hr followed by NaCl stimulation measured after overnight incubation by uranyl acetate staining based electron microscopic method
Outline: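 Untagged HBV core residues 1–149 expressed in E. coli BL21 (1 mM IPTG, 16 °C overnight), purified as capsids, dissociated to dimers with 4 M urea in carbonate buffer pH 9.5; >95% pure. Dimers preincubated 1 hr with compound (20 μM), then capsid buffer added (final NaCl 300 mM, Cp149 monomer 10 μM); held 4 °C overnight; uranyl acetate negative-stain EM, single-blind.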

[9] = target: Core antigen (Hepatitis B virus) (UniProt Q03732); experiment: (§6) Inhibition of capsid in HBV infected in human HepAD38 cells assessed as reduction in tetracycline-induced cccDNA formation by measuring reduction in HBe antigen secretion after 14 days by ELISA; type: cell-based
Outline: (§7)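 HepAD38 cells, collagen-coated wells, DMEM/F12 with 10% heat-inactivated FBS. Tetracycline withdrawn 7 days to allow DNA synthesis and cccDNA formation; at day 7 tetracycline (0.3 μg/ml) plus compound re-added. Compound at 10 μM or 0.001–10 μM, medium and compound replenished every 5 days. Day-14 supernatant HBeAg by ELISA; EC50 by linear regression.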

[10] = target: Core antigen (Hepatitis B virus, UniProt Q03732); experiment: as §6; type: cell-based; outline: as §7
[11] = target: Core antigen (Hepatitis B virus) (UniProt Q03732); experiment: Inhibition of capsid in HBV infected in human HepAD38 cells assessed as reduction in cccDNA formation by measuring reduction in HBe antigen secretion at 3 to 4 uM after 14 days by ELISA relative to control; type: cell-based; outline: as §7
[12] = tested on: HepG2; experiment: Cytotoxicity against human HepG2 cells by CellTiter 96 non-radioactive cell proliferation colorimetric assay; type: cell-based; outline: as §2
[13] = as §1; type: cell-based; outline: as §2
[14] = as §3; type: cell-based, CCRF-CEM; conditions: CEM (CCRF-CEM) cells; outline: as §2
[15] = tested on: Hepatitis B virus; experiment: Antiviral activity against HBV infected in human HepAD38 cells assessed as reduction in intracellular viral DNA level at 10 uM by RT-PCR method relative to control; type: functional; parameters: scale not given: the % may be the effect or the level left
Outline: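 HepAD38 cells; intracellular HBV DNA quantified by RT-PCR, expressed relative to untreated control; single-point inhibition given as percent at 10 μM, mean ± SD of two or three replicates from 2 independent experiments.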

[16] = target: Core antigen (Hepatitis B virus) (UniProt Q03732); experiment: Inhibition of capsid in HBV infected in human HepAD38 cells assessed as reduction in cccDNA formation by measuring reduction in HBe antigen secretion at 10 uM after 14 days by ELISA relative to control; type: cell-based; outline: as §7
[17] = as §5; type: cell-based; conditions: chlorocebus sabaeus, Vero cells; outline: as §2

Core antigen (Hepatitis B virus), sequence (Q03732 as listed by the source): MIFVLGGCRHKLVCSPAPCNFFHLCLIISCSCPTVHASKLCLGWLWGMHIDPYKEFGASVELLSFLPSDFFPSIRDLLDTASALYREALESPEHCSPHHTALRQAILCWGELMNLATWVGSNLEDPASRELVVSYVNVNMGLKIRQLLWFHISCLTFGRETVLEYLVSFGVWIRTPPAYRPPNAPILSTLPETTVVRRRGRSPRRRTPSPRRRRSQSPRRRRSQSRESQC
Core antigen, sequence (Q03732 whole entry): as the sequence (Q03732 as listed by the source) above

Row | SMILES | CC50 [1] [µM] | CC50 [2] [µM] | EC50 [3] [nM] | EC90 [3] [nM] | CC50 [4] [µM] | EC50 [5] [nM] | EC90 [5] [µM] | EC50 [6] [nM] | EC90 [6] [µM] | EC50 [7] [nM] | inhibition [8] | EC90 [9] [µM] | EC50 [10] [nM] | inhibition [11] [%] | CC50 [12] [µM] | CC50 [13] [µM] | CC50 [14] [µM] | Activity [15] [%] | inhibition [16] [%] | CC50 [17] [µM]
1 | O=C(Nc1ccc(F)c(F)c1)c1cc(S(=O)(=O)NC2CCCC2)ccc1F | 15.6 | 14 | 600 | 4300 | 32.7 | 800 | 7.8 | 800 | 7.8 | 140 | Active | 4.6 | 1300 | 90 | 37.1 |  |  |  |  | 
2 | Nc1ccn([C@@H]2CS[C@H](CO)O2)c(=O)n1 [LAMIVUDINE] |  |  | < 10 | 700 |  |  | 0.3 |  | 0.3 |  |  |  | > 10000 |  | > 10 | > 100 | > 100 | 74 | < 1 | > 100
